Screening data as filed in PubChem BioAssay.
TCR-CD3 inh: human TCR-CD3 binding inhibition; TAMRA-labeled TCR probe fluorescence, biochemical; inhibition, % at 9.4 µM; actives 0.37% (n = 360,000);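 further: recombinant mutant TCR 2C K166C tagged with TAMRA read by polarization; 0% = receptor in buffer alone and 100% = receptor with positive control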
DDE Tn7 FP inh: disrupts Tn7 cyclic peptide binding to fibrin D-Dimer-E complex; P02675; FP displacement of FITC-Tn7 peptide from fibrin DD(E); 0% = median of compound wells per plate; inhibition, % at 8.3 µM; actives 0.13% (n = 370,000); AID 720508;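 active means inhibition above the mean of compounds falling within the control limits plus 3 SD of them, cut at about 14% in these data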;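 further: 0% = plate median of compound wells and 100% = 10 µM Aha-Tn7 peptide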
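Test system: human clot-derived fibrin DD(E) complex / Quantity: 2 µM final DD(E) protein / Incubation: 10 min plus 3 h, room temperature / Measured by: fluorescence polarization / Benchmarks: high control of 10 µM Aha-Tn7 peptide / Replicates: singlicate testing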
SIAE primary: inhibitors of human sialic acid acetylesterase SIAE. SIAE FP-Rh probe binding, fluorescence polarization. Q9HAT2. actives 0.69% (n = 370,000). inhibition, % at 9.66 µM;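 active means inhibition above a cutoff: mean of compounds within the control limits plus 3 SD of those, cut at about 17% in these data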;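 further: 0% = plate median of compound wells and 100% = probe without SIAE protein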
HTRA1 inhibitor: blocks human HTRA1 serine peptidase; recombinant HTRA1, FP-rhodamine activity-based probe, fluorescence polarization; inhibition, % at 5.96 µM; Q92743; actives 0.5% (n = 340,000); in the data active means inhibition above about 36%;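 further: 0% = enzyme with DMSO and 100% = wells lacking enzyme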
Target sequence (Q92743 whole entry, looked up): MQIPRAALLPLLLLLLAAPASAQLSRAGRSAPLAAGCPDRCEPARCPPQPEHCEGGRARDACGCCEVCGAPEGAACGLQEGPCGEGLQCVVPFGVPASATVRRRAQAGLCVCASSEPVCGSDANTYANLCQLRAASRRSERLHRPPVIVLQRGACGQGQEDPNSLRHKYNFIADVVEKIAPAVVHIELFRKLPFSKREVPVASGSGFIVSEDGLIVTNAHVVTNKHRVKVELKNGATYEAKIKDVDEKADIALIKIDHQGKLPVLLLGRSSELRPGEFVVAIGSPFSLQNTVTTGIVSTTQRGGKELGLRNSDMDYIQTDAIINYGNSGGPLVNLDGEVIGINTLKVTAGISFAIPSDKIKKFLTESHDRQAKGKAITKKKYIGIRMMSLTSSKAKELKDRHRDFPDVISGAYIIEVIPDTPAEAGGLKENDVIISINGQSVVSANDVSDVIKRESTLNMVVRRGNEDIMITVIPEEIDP
DDE Tn6 FP inh: disrupts Tn6 cyclic peptide binding to fibrin D-Dimer-E complex; inhibition, % at 8.3 µM; actives 0.21% (n = 370,000); P02675; Fibrin DD(E) TRITC-Tn6 fluorescence polarization displacement; AID 720509;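 active means inhibition above a per-campaign cutoff: mean of compounds within control limits plus 3 SD, cut at about 15% in these data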;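 further: 0% = median of all compound wells on the plate and 100% = blocking peptide control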
ABHD4 inh: ABHD4 (mouse) inhibition, primary FP screen. Q8VD66. purified mABHD4, FP-Rh probe fluorescence polarization. inhibition, % at 8.92 µM. actives 0.54% (n = 370,000);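 active means inhibition exceeding the mean over every tested compound plus 3 SD, cut at about 30% in these data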;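 further: 0% = plate median of compound wells and 100% = S159A mutant with DMSO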
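System: mouse ABHD4 enzyme, wild type / Medium: HEPES pH 7.0, NaCl, Pluronic buffer / Reagent: FP-Rh activity-based fluorescent probe / Control set: S159A mutant high control, sample median low control / Detection: fluorescence polarization with parallel and perpendicular emission, 525/598 nm / Schedule: 45 min + 60 min at 25 °C / Compound dosing: 8.92 µM, single dose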
BSA TAMRA ctr: counter-screen for TCR-CD3 interaction inhibitors: BSA probe; inhibition, % at 9.4 µM; AID 652035; actives 10% (n = 1,200); shares compounds with TCR-CD3 inh; TAMRA-labeled BSA probe fluorescence counterscreen; in the data active means inhibition above about 23%;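 further: 0% = buffer low control and 100% = reference high control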
TCR-CD3 conf: TCR-CD3 interaction inhibition, confirmation; shares compounds with TCR-CD3 inh; TAMRA-labeled TCR probe fluorescence binding assay; inhibition, % at 9.4 µM; actives 48% (n = 1,200)
* marks the source's active call; other numbers are inactive results. Shown are actives, neighbours in structure and some others; about 1.8% of the full set was active somewhere. Unless noted, no stated cut-off is given here; in the data, active means inhibition above about 19%; inactive means the rest.

Screening CCOc1ccc(C=Nn2c(-c3ccc(F)cc3)n[nH]c2=S)cc1 returned DDE Tn7 FP inh 3.2, SIAE primary 1.1, DDE Tn6 FP inh -0.7 and ABHD4 inh 0.7.
For COc1ccc(CC(=O)Nc2ccc(C)cc2S(=O)(=O)N2CCOCC2)cc1OC the results were DDE Tn7 FP inh 2.5, SIAE primary 7.3, DDE Tn6 FP inh 2.3 and ABHD4 inh 3.8.
`CCOC(=O)c1c(C)nc2sccn12` gave TCR-CD3 inh 7.1, DDE Tn7 FP inh 2.7, SIAE primary 3.8, HTRA1 inhibitor -1.8, DDE Tn6 FP inh 5.8 and ABHD4 inh -0.3.
Screening CS(=O)(=O)N1CCC[C@]2(CC[C@H](CCC#N)O2)C1 returned DDE Tn7 FP inh 3.1, SIAE primary -2.1, DDE Tn6 FP inh 4.0 and ABHD4 inh -2.4.
COC(=O)[C@@]12CCCCC3=C1N(CCC3)C(=O)[C@H]2CC(=O)NCc1ccc(C)o1 was read as DDE Tn7 FP inh 2.7, SIAE primary -3.7, DDE Tn6 FP inh -3.6 and ABHD4 inh 1.1.
`OCCN1CCN(c2cnc(-c3ccsc3)cn2)CC1` gave TCR-CD3 inh 38.2*, DDE Tn7 FP inh 4.5, SIAE primary 9.3, DDE Tn6 FP inh -1.0, ABHD4 inh 3.5, BSA TAMRA ctr 5.7 and TCR-CD3 conf 1.8.
For O=C1CCC2(CCC(c3ccccc3)CC2)N1CCO (configuration not stated) the results were DDE Tn7 FP inh 0.9, SIAE primary 2.0, DDE Tn6 FP inh -1.6 and ABHD4 inh 1.2.
COc1ccc(-c2nn(-c3ccccc3)cc2/C=N/NC(=O)c2cccc(S(=O)(=O)Nc3ccccc3Cl)c2)cc1 was read as TCR-CD3 inh 19.5*, DDE Tn7 FP inh -5.1, SIAE primary -100.4, HTRA1 inhibitor -32.0, DDE Tn6 FP inh 2.6, ABHD4 inh -84.0, BSA TAMRA ctr 11.9 and TCR-CD3 conf 21.6*.
For COC(=O)[C@]12C[C@H](CC(=O)NCC3CCCCC3)C(=O)N(Cc3ccc(Cl)cc3Cl)C1=C[C@H](C(C)C)O[C@@H]2C1CC1 the results were DDE Tn7 FP inh 7.3, SIAE primary -4.1, DDE Tn6 FP inh 4.3 and ABHD4 inh -9.6.
`Nc1cc(=O)[nH]c(SCC(=O)NNC(=O)c2ccccc2)n1` gave TCR-CD3 inh 21.6*, DDE Tn7 FP inh -3.6, SIAE primary -4.8, HTRA1 inhibitor 0.7, DDE Tn6 FP inh 4.2, ABHD4 inh -0.9, BSA TAMRA ctr -1.3 and TCR-CD3 conf 5.4.
For CCNC(=S)NNC(=O)c1cccn(Cc2ccc(Cl)cc2Cl)c1=O the results were TCR-CD3 inh 20.1*, DDE Tn7 FP inh -4.6, SIAE primary 4.0, HTRA1 inhibitor 8.2, DDE Tn6 FP inh -0.9, ABHD4 inh 7.7, BSA TAMRA ctr 1.9 and TCR-CD3 conf 17.0.
`COc1ccc(C(=O)C[n+]2ccc3c(c2)nc(Cc2ccccc2)n3C)cc1` gave DDE Tn7 FP inh -0.7, SIAE primary -2.4, DDE Tn6 FP inh -6.1 and ABHD4 inh 4.1.
`COc1cc(/C=N/NC(=O)C(=O)/C=C2\NC(C)(C)Cc3ccccc32)ccc1O` gave TCR-CD3 inh 25.7*, DDE Tn7 FP inh -4.9, SIAE primary -0.3, HTRA1 inhibitor 7.8, DDE Tn6 FP inh 1.4, ABHD4 inh 8.6, BSA TAMRA ctr -9.4 and TCR-CD3 conf 13.9.
COc1ccc(O)c(/C=N/NC(=O)c2c(C)nnn2-c2nonc2N)c1 was read as TCR-CD3 inh 25.5*, DDE Tn7 FP inh -0.4, SIAE primary 4.4, HTRA1 inhibitor 4.3, DDE Tn6 FP inh -6.7, ABHD4 inh 4.6, BSA TAMRA ctr -4.5 and TCR-CD3 conf 10.1.
For O=C(O)c1cccc(-n2cccc2/C=C2/NC(=O)N(c3ccc(Cl)cc3)C2=O)c1 the results were TCR-CD3 inh 36.0*, DDE Tn7 FP inh -2.9, SIAE primary -1.9, HTRA1 inhibitor 11.1, DDE Tn6 FP inh -1.0, ABHD4 inh 4.1, BSA TAMRA ctr -11.4 and TCR-CD3 conf 31.3*.
For Cn1cccc1CC(=O)N/N=C/C=C/c1ccco1 the results were TCR-CD3 inh 19.8*, DDE Tn7 FP inh -0.2, SIAE primary 3.9, HTRA1 inhibitor 8.3, DDE Tn6 FP inh 2.4, ABHD4 inh 6.2, BSA TAMRA ctr -11.0 and TCR-CD3 conf 10.3.
For Oc1ccc(Br)cc1/C=N/n1c(COc2ccccc2)n[nH]c1=S the results were TCR-CD3 inh 20.4*, DDE Tn7 FP inh -2.4, SIAE primary 4.9, HTRA1 inhibitor 11.1, DDE Tn6 FP inh 6.2, ABHD4 inh -0.1, BSA TAMRA ctr 3.3 and TCR-CD3 conf 14.1.
Cc1ccc(-n2[nH]c(C)c(C=Nc3ccc4[nH]c(=O)[nH]c4c3)c2=O)cc1C was read as TCR-CD3 inh -0.6, DDE Tn7 FP inh -4.0, SIAE primary 4.6, HTRA1 inhibitor 6.4, DDE Tn6 FP inh -14.9 and ABHD4 inh 1.2.
Cc1cccc(-c2noc(CCCC(=O)N3CCOCC3)n2)c1 was read as TCR-CD3 inh 37.0*, DDE Tn7 FP inh 0.9, SIAE primary 0.2, HTRA1 inhibitor 3.5, DDE Tn6 FP inh 0.1, ABHD4 inh -1.3, BSA TAMRA ctr 5.0 and TCR-CD3 conf 2.9.
`CCNC(=O)N(C)[C@H]1C[C@H]2c3[nH]c4c(-c5cccc(C)c5)cccc4c3CCN2C[C@H]1[C@H](C)O` gave DDE Tn7 FP inh -4.5, SIAE primary -5.9, DDE Tn6 FP inh 3.0 and ABHD4 inh 3.6.
CC(=O)NC(CC(=O)NNC(=O)c1cc2ccccc2cc1O)c1ccccc1 (configuration not stated) was read as TCR-CD3 inh 49.9*, DDE Tn7 FP inh 2.5, SIAE primary 8.4, HTRA1 inhibitor 15.0, DDE Tn6 FP inh 3.5, ABHD4 inh 16.9, BSA TAMRA ctr -4.3 and TCR-CD3 conf 31.0*.
For CCOC(=O)[C@]12CCCCC/C=C\1N(CCc1ccc(Cl)cc1)C(=O)[C@H]2CC(=O)NCc1cccc(C(F)(F)F)c1 the results were DDE Tn7 FP inh 8.4, SIAE primary -6.9, DDE Tn6 FP inh -1.6 and ABHD4 inh -12.8.
